Experimental data from publication PMC3461162 (British Journal of Cancer, 2012).
Where “and” joins values, the source holds several entries; their conditions need not be identical. Identical values can stand only once.

What was measured:
Type in all cases: in vivo, human
[1] = Phase I dose-escalation safety and tolerability: adverse events, DLTs, MTD
How it was run: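 Multicentre, open-label, dose-escalation study. A single oral dose on day 1 was followed one week later by continuous twice-daily dosing, starting at 10 mg. The first three cohorts got solution, later cohorts tablets. AEs were graded by CTC v3.0 from consent to 30 days after stopping. DLT: a CTC grade 3 AE, or a laboratory abnormality with clinical signs, within 42 days (extended from 35). MTD: last dose below the non-tolerated dose.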

[2] = tested on: tumour glucose uptake; test: Metabolic response by FDG-PET; conditions: day 35
How it was run: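 FDG-PET was done at screening in solid-tumour patients with RECIST-measurable lesions and in all lymphoma patients. Percentage change in SUVmax from baseline was calculated. Metabolic response was defined as an SUVmax decrease >25% per EORTC criteria.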

[3] = tested on: pAKT, p4E-BP1 and pS6 in tumour biopsies; test: Immunohistochemistry of paired pre- and post-dose tumour biopsies; conditions: two patients with baseline and post-dose tumour sample
[4] = tested on: phosphorylation levels of 4E-BP1 on threonine^37/46 in peripheral blood mononuclear cells (PBMCs); test: 4E-BP1 phosphorylation in PBMCs; conditions: 2 h post dose, MTD cohort (90 mg)
How it was run: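 Adult patients with refractory advanced solid tumours or lymphoma got one oral dose on day 1, then continuous twice-daily dosing from one week later. They fasted at least 1 h before and after each dose. PBMCs were taken pre-dose and 2, 8 and 24 h post dose on day 1. Antibodies to the phosphorylated forms were used: AKT Ser473 by mesoscale detection, 4E-BP1 Thr37/46 by FACS.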

[5] = 60 mg BID tablet (n=7), CTCAE grade ⩾3
[6] = 90 mg BID tablet (n=11), CTCAE grade 1–2
[7] = 90 mg BID tablet (n=11), CTCAE grade ⩾3
[8] = 120 mg BID tablet (n=10), CTCAE grade 1–2
[9] = 120 mg BID tablet (n=10), CTCAE grade ⩾3
[10] = CTCAE grade 3, all cohorts, a patient may have experienced more than one DLT
[11] = Total (n=49), Any grade occurring in cycle 1/2

## COc1ccc(-c2ccc3c(N4CCOC[C@@H]4C)nc(N4CCOC[C@@H]4C)nc3n2)cc1CO [AZD8055]
[1]; [5]
  Fatigue: patients with AZD8055-related AE, n (%): 0%
  Hyperglycaemia: patients with AZD8055-related AE, n (%): 0%
  Increased ALT: patients with AZD8055-related AE, n (%): 0%
  Increased AST: patients with AZD8055-related AE, n (%): 1 (14) %
  Increased GGT: patients with AZD8055-related AE, n (%): 1 (14) %
  Nausea: patients with AZD8055-related AE, n (%): 0%
  Stomatitis: patients with AZD8055-related AE, n (%): 0%
[1]; 90 mg BID tablet
  Patients with DLT (grade 3 rise in transaminases): 1 and 1/9
[1]; [6]
  Fatigue: patients with AZD8055-related AE, n (%): 1 (9) %
  Hyperglycaemia: patients with AZD8055-related AE, n (%): 3 (27) %
  Increased ALT: patients with AZD8055-related AE, n (%): 2 (18) %
  Increased AST: patients with AZD8055-related AE, n (%): 1 (9) %
  Increased GGT: patients with AZD8055-related AE, n (%): 0%
  Nausea: patients with AZD8055-related AE, n (%): 2 (18) %
  Stomatitis: patients with AZD8055-related AE, n (%): 2 (18) %
[1]; [7]
  Fatigue: patients with AZD8055-related AE, n (%): 0%
  Hyperglycaemia: patients with AZD8055-related AE, n (%): 0%
  Increased ALT: patients with AZD8055-related AE, n (%): 1 (9) %
  Increased AST: patients with AZD8055-related AE, n (%): 2 (18) %
  Increased GGT: patients with AZD8055-related AE, n (%): 1 (9) %
  Nausea: patients with AZD8055-related AE, n (%): 0%
  Stomatitis: patients with AZD8055-related AE, n (%): 0%
[1]; 120 mg BID cohort, patients evaluable for DLT
  Patients with DLT (grade 3 rise in transaminases): 3 and 3/9
[1]; [8]
  Fatigue: patients with AZD8055-related AE, n (%): 2 (20) %
  Hyperglycaemia: patients with AZD8055-related AE, n (%): 2 (20) %
  Increased ALT: patients with AZD8055-related AE, n (%): 1 (10) %
  Increased AST: patients with AZD8055-related AE, n (%): 1 (10) %
  Increased GGT: patients with AZD8055-related AE, n (%): 1 (10) %
  Nausea: patients with AZD8055-related AE, n (%): 1 (10) %
  Stomatitis: patients with AZD8055-related AE, n (%): 2 (20) %
[1]; [9]
  Fatigue: patients with AZD8055-related AE, n (%): 0%
  Hyperglycaemia: patients with AZD8055-related AE, n (%): 0%
  Increased ALT: patients with AZD8055-related AE, n (%): 2 (20) %
  Increased AST: patients with AZD8055-related AE, n (%): 2 (20) %
  Increased GGT: patients with AZD8055-related AE, n (%): 0%
  Nausea: patients with AZD8055-related AE, n (%): 0%
  Stomatitis: patients with AZD8055-related AE, n (%): 0%
[1]; BID, DLTs in 3/9 evaluable patients
  Non-tolerated dose: 120 mg
[1]; [10]
  DLTs: Increased ALT, Total (%): 3 (6) %
  DLTs: Increased AST, Total (%): 3 (6) %
[1]; [11]
  Fatigue: patients with AZD8055-related AE, n (%): 8 (16) %
  Hyperglycaemia: patients with AZD8055-related AE, n (%): 6 (12) %
  Increased ALT: patients with AZD8055-related AE, n (%): 11 (22) %
  Increased AST: patients with AZD8055-related AE, n (%): 11 (22) %
  Increased GGT: patients with AZD8055-related AE, n (%): 5 (10) %
  Nausea: patients with AZD8055-related AE, n (%): 7 (14) %
  Stomatitis: patients with AZD8055-related AE, n (%): 6 (12) %
[1]; Total (n=49), CTCAE grade 1–2
  Fatigue: patients with AZD8055-related AE, n (%): 8 (16) %
  Hyperglycaemia: patients with AZD8055-related AE, n (%): 6 (12) %
  Increased ALT: patients with AZD8055-related AE, n (%): 5 (10) %
  Increased AST: patients with AZD8055-related AE, n (%): 4 (8) %
  Increased GGT: patients with AZD8055-related AE, n (%): 3 (6) %
  Nausea: patients with AZD8055-related AE, n (%): 7 (14) %
  Stomatitis: patients with AZD8055-related AE, n (%): 6 (12) %
[1]; Total (n=49), CTCAE grade ⩾3
  Fatigue: patients with AZD8055-related AE, n (%): 0%
  Hyperglycaemia: patients with AZD8055-related AE, n (%): 0%
  Increased ALT: patients with AZD8055-related AE, n (%): 6 (12) %
  Increased AST: patients with AZD8055-related AE, n (%): 7 (14) %
  Increased GGT: patients with AZD8055-related AE, n (%): 2 (4) %
  Nausea: patients with AZD8055-related AE, n (%): 0%
  Stomatitis: patients with AZD8055-related AE, n (%): 0%
[1]; all patients (n=49)
  Fatigue, AE assessed to be related to AZD8055, frequency: 16%
[1]; oral, patients with advanced solid tumours or lymphomas
  Maximum tolerated dose (MTD): 90 mg BID
[1]; three patients, one each in the 60, 90 and 120 mg BID tablet groups
  Patients requiring dose reductions as a result of increased transaminases, assessed to be AZD8055-related: 6%
[1]; within cycles 1 and 2, 11 patients, 7 because of an AE
  Patients with a dose interruption: 22%
[2]; 40 mg tablet BID
  Patients with partial metabolic response by FDG-PET (decrease in SUVmax>25%): 2/5
[2]; 60 mg BID
  Patients with partial metabolic response by FDG-PET (decrease in SUVmax>25%): 2/5
[2]; 90 mg BID
  Patients with partial metabolic response by FDG-PET (decrease in SUVmax>25%): 1/7
[2]; 120 mg BID
  Patients with partial metabolic response by FDG-PET (decrease in SUVmax>25%): 3/9
[3]
  Biomarker modulation for pAKT, p4E-BP1 and pS6 in tumour samples: did not show conclusive evidence of biomarker modulation
[4]
  Patients with transient decrease in p4E-BP1 in PBMC: 2/5
